Experimental data: ChEMBL document CHEMBL1955865, “Synthesis of novel spirooxindole derivatives by one pot multicomponent reaction and their antimicrobial activity” (2012)
In brackets after ≈: the same amount, converted by molar mass.

Experiments:
[1] = Antifungal activity against Malassezia pachydermatis at 1000 ug/disc after 48 hrs by disc diffusion assay; format: functional
Procedure, shortened: (§1)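 Fungal disc diffusion with inoculum from SDA spores (filamentous) or SDB culture (yeast). Test cultures were swabbed on agar, and discs at 1000 µg/disc were left 30 min at room temperature, with a solvent negative control. Plates were incubated 48 h at 27 °C. Zone of inhibition was measured in mm, and the experiment was repeated twice.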

[2] = test system: Candida albicans; test: Antifungal activity against Candida albicans MTCC 227 at 1000 ug/disc after 48 hrs by disc diffusion assay; format: functional; settings: MTCC 227, 48 h, read-out: IZ; procedure, shortened: as §1
[3] = test system: Botrytis cinerea; test: Antifungal activity against Botrytis cinerea at 1000 ug/disc after 48 hrs by disc diffusion assay; format: functional; settings: read-out: IZ; procedure, shortened: as §1
[4] = test system: Staphylococcus aureus; test: Antibacterial activity against Staphylococcus aureus MTCC 96 after 24 hrs by twofold serial dilution method; format: functional; settings: MTCC 96, 24 h
Procedure, shortened: (§2)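 Bacteria grown in Mueller Hinton broth for 24 h at 37 °C and diluted to about 10^4 CFU/ml. Compound in 2% DMSO was serially diluted two-fold (1000 to 15.62 µg/ml) in medium in 96-well plates and inoculated. Plates were incubated 24 h at 37 °C. 5 µl of broth was spotted onto MHA, and MIC was taken as the lowest concentration with no visible growth on agar.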

[5] = test system: Staphylococcus aureus; test: Antibacterial activity against methicillin-resistant Staphylococcus aureus after 24 hrs by twofold serial dilution method; format: functional
Procedure, shortened: (§3)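 Broth microdilution in MHB following the standard bacterial reference method. Compound was dissolved in DMSO (2%) and serially diluted two-fold from 1000 to 15.62 µg/ml in 96-well plates, with an inoculum of about 10^4 CFU/ml. Streptomycin and ciprofloxacin were positive controls. After 24 h at 37 °C, 5 µl of broth was subcultured on MHA. MIC was the lowest concentration without visible growth on agar.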

[6] = test system: Micrococcus luteus; test: Antibacterial activity against Micrococcus luteus after 24 hrs by twofold serial dilution method; format: functional; procedure, shortened: as §2
[7] = test system: Klebsiella aerogenes; test: Antibacterial activity against Enterobacter aerogenes MTCC 111 after 24 hrs by twofold serial dilution method; format: functional; settings: MTCC 111, 24 h; procedure, shortened: as §2
[8] = test system: Proteus vulgaris; test: Antibacterial activity against Proteus vulgaris MTCC 1771 after 24 hrs by twofold serial dilution method; format: functional; settings: MTCC 1771, 24 h; procedure, shortened: as §2
[9] = test system: Klebsiella pneumoniae; test: Antibacterial activity against Klebsiella pneumoniae MTCC 109 after 24 hrs by twofold serial dilution method; format: functional; settings: MTCC 109, 24 h; procedure, shortened: as §2
[10] = test system: Salmonella typhimurium; test: Antibacterial activity against Salmonella Typhimurium MTCC 1251 after 24 hrs by two-fold serial dilution method; format: functional, Salmonella enterica subsp. enterica serovar Typhimurium; settings: Salmonella enterica, MTCC 1251, 24 h; procedure, shortened: as §2
[11] = test system: Salmonella enterica subsp. enterica serovar Paratyphi B; test: Antibacterial activity against Salmonella paratyphi B after 24 hrs by twofold serial dilution method; format: functional; procedure, shortened: as §3
[12] = Antifungal activity against Malassezia pachydermatis after 48 to 72 hrs by twofold serial dilution method; format: functional
Procedure, shortened: (§4)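 Broth two-fold serial dilution, 1000 to 15.62 µg/ml, with compound dissolved in 2% DMSO, in 96-well plates. Filamentous fungal spores came from 10-day SDA slants at 28 °C, and yeast from SDB grown 48 h at 28 °C. Incubation was 48-72 h at 28 °C. MIC was the lowest concentration with no visible fungal growth.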

[13] = test system: Candida albicans; test: Antifungal activity against Candida albicans MTCC 227 after 48 to 72 hrs by twofold serial dilution method; format: functional; procedure, shortened: as §4
[14] = test system: Botrytis cinerea; test: Antifungal activity against Botrytis cinerea after 48 to 72 hrs by twofold serial dilution method; format: functional; procedure, shortened: as §4
[15] = test system: Staphylococcus aureus; test: Antibacterial activity against Staphylococcus aureus MTCC 96 at 1000 ug/disc after 24 hrs by disc diffusion assay; format: functional; settings: MTCC 96, 24 h, read-out: IZ
Procedure, shortened: (§5)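 Disc diffusion on Mueller Hinton agar. Cultures (about 10^4 CFU/ml) were swabbed on and dried 10 min. Discs loaded at 1000 µg/disc were left 30 min at room temperature for diffusion, with a solvent negative control. Plates were incubated 24 h at 37 °C. Inhibition zones were measured in mm, and the experiment was done twice.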

[16] = test system: Staphylococcus aureus; test: Antibacterial activity against methicillin-resistant Staphylococcus aureus at 1000 ug/disc after 24 hrs by disc diffusion assay; format: functional; settings: read-out: IZ
Procedure, shortened: (§6)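 Disc diffusion on Mueller Hinton agar. Bacteria were grown 24 h at 37 °C in MHB and diluted to about 10^4 CFU/ml, swabbed onto plates and dried 10 min. Discs were loaded at 1000 μg/disc and held 30 min at room temperature for diffusion. Solvent served as negative control. After 24 h at 37 °C, inhibition zones were read in mm; run twice.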

[17] = test system: Micrococcus luteus; test: Antibacterial activity against Micrococcus luteus at 1000 ug/disc after 24 hrs by disc diffusion assay; format: functional; settings: read-out: IZ; procedure, shortened: as §5
[18] = test system: Klebsiella aerogenes; test: Antibacterial activity against Enterobacter aerogenes MTCC 111 at 1000 ug/disc after 24 hrs by disc diffusion assay; format: functional; settings: MTCC 111, 24 h, read-out: IZ; procedure, shortened: as §5
[19] = test system: Proteus vulgaris; test: Antibacterial activity against Proteus vulgaris MTCC 1771 at 1000 ug/disc after 24 hrs by disc diffusion assay; format: functional; settings: MTCC 1771, 24 h, read-out: IZ; procedure, shortened: as §5
[20] = test system: Klebsiella pneumoniae; test: Antibacterial activity against Klebsiella pneumoniae MTCC 109 at 1000 ug/disc after 24 hrs by disc diffusion assay; format: functional; settings: MTCC 109, 24 h, read-out: IZ; procedure, shortened: as §5
[21] = test system: Salmonella typhimurium; test: Antibacterial activity against Salmonella Typhimurium MTCC 1251 at 1000 ug/disc after 24 hrs by disc diffusion assay; format: functional, Salmonella enterica subsp. enterica serovar Typhimurium; settings: Salmonella enterica, MTCC 1251, 24 h; read-out: IZ; procedure, shortened: as §5
[22] = test system: Salmonella enterica subsp. enterica serovar Paratyphi B; test: Antibacterial activity against Salmonella paratyphi B at 1000 ug/disc after 24 hrs by disc diffusion assay; format: functional; settings: read-out: IZ; procedure, shortened: as §6

With `CCCCCCN1C(=O)C2(C3=C(CN2C)C(=O)c2ccccc2C3=O)c2ccccc21` (stereo not drawn) the inhibition zone (IZ) [1] was 12 mm, the zone of inhibition at 1000 µg/disc [2] was 14 mm and the zone of inhibition at 1000 µg/disc [3] was 10 mm. It also gave an MIC [4] of 250 µg/mL (≈ 603 µM), an MIC [5] of 500 µg/mL (≈ 1210 µM) and an MIC [6] of 250 µg/mL (≈ 603 µM). The MIC [7] was 250 µg/mL (≈ 603 µM), the MIC [8] was 500 µg/mL (≈ 1210 µM) and the MIC [9] was 500 µg/mL (≈ 1210 µM). It also gave an MIC [10] of 62.5 µg/mL (≈ 151 µM), an MIC [11] of 500 µg/mL (≈ 1210 µM) and an MIC [12] of 250 µg/mL (≈ 603 µM). It also gave an MIC [13] of 125 µg/mL (≈ 302 µM), an MIC [14] of 500 µg/mL (≈ 1210 µM) and a zone of inhibition at 1000 µg/disc [15] of 12 mm. For the same molecule, the zone of inhibition at 1000 µg/disc [16] was 10 mm, the zone of inhibition at 1000 µg/disc [17] was 10 mm and the zone of inhibition at 1000 µg/disc [18] was 13 mm. It also gave a zone of inhibition at 1000 µg/disc [19] of 10 mm, a zone of inhibition at 1000 µg/disc [20] of 10 mm and a zone of inhibition at 1000 µg/disc [21] of 16 mm. For the same molecule, the zone of inhibition at 1000 µg/disc [22] was 8 mm.

For `Cc1ccc2c(c1)C1(C(=O)N2)C2=C(CN1C)C(=O)c1ccccc1C2=O` (stereo not drawn), the inhibition zone (IZ) [1] was 12 mm, the zone of inhibition at 1000 µg/disc [2] was 8 mm and the zone of inhibition at 1000 µg/disc [3] was 9 mm. For the same molecule, the MIC [4] was 31.2 µg/mL (≈ 90.7 µM), the MIC [5] was 125 µg/mL (≈ 363 µM) and the MIC [6] was 62.5 µg/mL (≈ 181 µM). For the same molecule, the MIC [7] was 125 µg/mL (≈ 363 µM), the MIC [8] was 250 µg/mL (≈ 726 µM) and the MIC [9] was 62.5 µg/mL (≈ 181 µM). For the same molecule, the MIC [10] was 250 µg/mL (≈ 726 µM), the MIC [11] was 125 µg/mL (≈ 363 µM) and the MIC [12] was 125 µg/mL (≈ 363 µM). For the same molecule, the MIC [13] was 250 µg/mL (≈ 726 µM), the MIC [14] was 250 µg/mL (≈ 726 µM) and the zone of inhibition at 1000 µg/disc [15] was 15 mm. The zone of inhibition at 1000 µg/disc [16] was 12 mm, the zone of inhibition at 1000 µg/disc [17] was 13 mm and the zone of inhibition at 1000 µg/disc [18] was 13 mm. For the same molecule, the zone of inhibition at 1000 µg/disc [19] was 9 mm, the zone of inhibition at 1000 µg/disc [20] was 13 mm and the zone of inhibition at 1000 µg/disc [21] was 12 mm. It also gave a zone of inhibition at 1000 µg/disc [22] of 11 mm.

`C#CCN1C(=O)C2(C3=C(CN2C)C(=O)c2ccccc2C3=O)c2ccccc21` (stereo not drawn) showed an inhibition zone (IZ) [1] of 10 mm, a zone of inhibition at 1000 µg/disc [2] of 10 mm and a zone of inhibition at 1000 µg/disc [3] of 10 mm. It also gave an MIC [4] of 125 µg/mL (≈ 339 µM), an MIC [5] of 125 µg/mL (≈ 339 µM) and an MIC [6] of 125 µg/mL (≈ 339 µM). For the same molecule, the MIC [7] was 250 µg/mL (≈ 679 µM), the MIC [8] was 500 µg/mL (≈ 1360 µM) and the MIC [9] was 250 µg/mL (≈ 679 µM). It also gave an MIC [10] of 62.5 µg/mL (≈ 170 µM), an MIC [11] of 250 µg/mL (≈ 679 µM) and an MIC [12] of 250 µg/mL (≈ 679 µM). For the same molecule, the MIC [13] was 250 µg/mL (≈ 679 µM), the MIC [14] was 250 µg/mL (≈ 679 µM) and the zone of inhibition at 1000 µg/disc [15] was 13 mm. For the same molecule, the zone of inhibition at 1000 µg/disc [16] was 10 mm, the zone of inhibition at 1000 µg/disc [17] was 12 mm and the zone of inhibition at 1000 µg/disc [18] was 11 mm. The zone of inhibition at 1000 µg/disc [19] was 9 mm, the zone of inhibition at 1000 µg/disc [20] was 11 mm and the zone of inhibition at 1000 µg/disc [21] was 15 mm. For the same molecule, the zone of inhibition at 1000 µg/disc [22] was 10 mm.

For `Cc1ccc2c(c1)C1(C(=O)N2C)C2=C(CN1C)C(=O)c1ccccc1C2=O` (stereo not drawn), the inhibition zone (IZ) [1] was 10 mm, the zone of inhibition at 1000 µg/disc [2] was 12 mm and the zone of inhibition at 1000 µg/disc [3] was 11 mm. It also gave an MIC [4] of 15.6 µg/mL (≈ 43.6 µM), an MIC [5] of 125 µg/mL (≈ 349 µM) and an MIC [6] of 125 µg/mL (≈ 349 µM). For the same molecule, the MIC [7] was 62.5 µg/mL (≈ 174 µM), the MIC [8] was 125 µg/mL (≈ 349 µM) and the MIC [9] was 250 µg/mL (≈ 698 µM). For the same molecule, the MIC [10] was 15.6 µg/mL (≈ 43.6 µM), the MIC [11] was 500 µg/mL (≈ 1400 µM) and the MIC [12] was 500 µg/mL (≈ 1400 µM). It also gave an MIC [13] of 250 µg/mL (≈ 698 µM), an MIC [14] of 250 µg/mL (≈ 698 µM) and a zone of inhibition at 1000 µg/disc [15] of 22 mm. For the same molecule, the zone of inhibition at 1000 µg/disc [16] was 14 mm, the zone of inhibition at 1000 µg/disc [17] was 15 mm and the zone of inhibition at 1000 µg/disc [18] was 17 mm. The zone of inhibition at 1000 µg/disc [19] was 16 mm, the zone of inhibition at 1000 µg/disc [20] was 13 mm and the zone of inhibition at 1000 µg/disc [21] was 22 mm. The zone of inhibition at 1000 µg/disc [22] was 8 mm.
